ChEMBL document CHEMBL5252636, “Host-guest binding of tetracationic cyclophanes to photodynamic agents inhibits posttreatment phototoxicity and maintains antitumour efficacy” (RSC Med Chem, 2023)
Active and inactive are the calls of the source. The rule behind the calls is not given here.

Assays:
[1] = Water solubility of compound; format: physicochemical
[2] = Hemolytic activity in rat RBC assessed as hemolysis up to 100 microg/ml measured after 1 hr; format: toxicity, cell-based, Erythrocyte; settings: red blood cells, up to 100 µg/mL, read-out: Activity
In short: (§1)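 Erythrocytes from Sprague Dawley rat or human O-type were used as a 5% (v/v) suspension in normal saline. They were incubated with compound (final 0–100 µg/mL) at 37 °C for 1 h, then centrifuged at 3000 rpm for 10 min at 4 °C. Hemoglobin in the supernatant was read at 545 nm. Saline served as 0% and deionized water as 100% hemolysis.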

[3] = Hemolytic activity in human RBC assessed as hemolysis up to 100 microg/ml measured after 1 hr; format: toxicity, cell-based, Erythrocyte; settings: red blood cells, up to 100 µg/mL, read-out: Activity; in short: as §1
[4] = system: L02; assay: Cytotoxicity against human L02 cells assessed as reduction in cell viability up to 100 microg/ml incubated for 24 hrs by MTT assay; format: toxicity, cell-based; settings: l02, 24 h, up to 100 µg/mL, in the assay text read “CCK-8 assay” for “MTT assay”
In short: (§2)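 CCK-8 viability assay. H9C2 cells were grown in DMEM with 10% FBS, and L02 cells in 1640 medium with 20% FBS, both at 37 °C in 5% CO₂. Cells were seeded at 1×10^4 per well, allowed to adhere for 24 h, then exposed to 0–100 µg/mL for 24 h. CCK-8 was added for 1 h and A450 read. Viability is expressed as % of untreated cells; six independent experiments.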

[5] = system: H9c2; assay: Cytotoxicity against rat H9c2 cells assessed as reduction in cell viability up to 100 microg/ml incubated for 24 hrs by MTT assay; format: toxicity, cell-based; settings: h9c2, 24 h, up to 100 µg/mL, in the assay text read “CCK-8 assay” for “MTT assay”; in short: as §2
[6] = Phototoxicity in laser irradiated BALB/c mouse implanted with mouse B16-F10 cells assessed as pathological changes in kidney at 4 mg/kg, sc administered for 3 days followed by sunlight irradiation for 0.5 hr and […] by H and E staining based analysis; format: toxicity, organism-based; settings: in vivo, iv, in the assay text read “iv administered” for “sc administered”
In short: (§3)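 Female nude BALB/c mice, 7–8 weeks old, received 1×10^5 B16F10 cells s.c. on the right front back (n=8). At ~20 mm³, mice got Photofrin 4.0 mg/kg i.v. and were kept dark for 24 h. Tumours were then lit with a 635 nm laser (145 mW/cm², 7 min), followed within 30 min by compound 4.0 mg/kg i.v. On day 3 came a solar simulator (100 mW/cm², 30 min). Tumour volume (L×W²/2) was measured daily, skin imaged every 2 days, and H&E done on day 13.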

[7] = Phototoxicity in laser irradiated BALB/c mouse implanted with mouse B16-F10 cells assessed as hair follicle enlargement at 4 mg/kg, sc administered for 3 days followed by sunlight irradiation for 0.5 hr and […] by H and E staining based analysis; format: toxicity, organism-based; settings: in vivo, iv, in the assay text read “iv administered” for “sc administered”; in short: as §3
[8] = Phototoxicity in laser irradiated BALB/c mouse implanted with mouse B16-F10 cells assessed as epidermal thickening at 4 mg/kg, sc administered for 3 days followed by sunlight irradiation for 0.5 hr and […] by H and E staining based analysis; format: toxicity, organism-based; settings: in vivo, iv, in the assay text read “iv administered” for “sc administered”; in short: as §3
[9] = system: B16-F10; assay: Antitumor activity against mouse B16-F10 cells implanted BALB/c mouse assessed as reduction in size at 4 mg/kg
[10] = Phototoxicity in laser irradiated BALB/c mouse implanted with mouse B16-F10 cells at 2 mg/kg, followed by sunlight irradiation for 24 hr; settings: in vivo, 96 h
[11] = Phototoxicity in laser irradiated BALB/c mouse implanted with mouse B16-F10 cells at 2 mg/kg, followed by sunlight irradiation for 24 hr in presence of dopamine; settings: in vivo, 96 h
[12] = system: B16-F10; assay: Antitumor activity against mouse B16-F10 cells implanted BALB/c mouse assessed as increase in tumor cell apoptosis at 4 mg/kg, iv by tunel staining based immunohistochemical analysis
[13] = Phototoxicity in laser irradiated BALB/c mouse implanted with mouse B16-F10 cells assessed as skin injury at 4 mg/kg, followed by sunlight irradiation for 0.5 hr and measured on day 11; settings: in vivo, 264 h
[14] = Phototoxicity in laser irradiated BALB/c mouse implanted with mouse B16-F10 cells assessed as increase in tumor volume at 4 mg/kg, followed by sunlight irradiation for 0.5 hr and measured on day 13; settings: in vivo, 312 h
[15] = Phototoxicity in laser irradiated BALB/c mouse implanted with mouse B16-F10 cells assessed as pathological changes in skin at 4 mg/kg, followed by sunlight irradiation for 0.5 hr and measured on day 3 by H and E staining based analysis; settings: in vivo
[16] = Phototoxicity in laser irradiated BALB/c mouse implanted with mouse B16-F10 cells assessed as pathological changes in lung at 4 mg/kg, followed by sunlight irradiation for 0.5 hr and measured on day 3 by H and E staining based analysis; settings: in vivo

Q: With C[n+]1ccc(-c2ccc3cc(-c4cc[n+](C)cc4)ccc3c2)cc1.[Cl-].[Cl-] as the compound, how does the solubility [1] read?
A: 3.5 mM

Q: With C[n+]1ccc(-c2cccc3c(-c4cc[n+](C)cc4)cccc23)cc1.[Cl-].[Cl-] as the compound, how does the solubility [1] read?
A: 20.7 mM

Q: For [Cl-].[Cl-].[Cl-].[Cl-].c1cc2ccc1C[n+]1ccc(cc1)-c1ccc3cc(ccc3c1)-c1cc[n+](cc1)Cc1ccc(cc1)C[n+]1ccc(cc1)-c1ccc3cc(ccc3c1)-c1cc[n+](cc1)C2, which hemolysis at 1 h [2] is on record?
A: ≤ 5%

Q: And the hemolysis at 1 h [3]?
A: ≤ 5%

Q: What about the Activity [4] of the same compound?
A: >= 90%

Q: What about the Activity [5] of the same compound?
A: >= 90%

Q: And the Activity [6]?
A: 66%

Q: What about the Activity [7] of the same compound?
A: Non-Toxic

Q: And the Activity [8]?
A: Non-Toxic

Q: And the Activity [9]?
A: 26 mm3

Q: What about the Activity [10] of the same compound?
A: Non-Toxic

Q: What about the Activity [11] of the same compound?
A: Non-Toxic

Q: And the Activity [12]?
A: Active

Q: What about the Activity [13] of the same compound?
A: Non-Toxic

Q: What about the Activity [14] of the same compound?
A: 1344 mm3

Q: What about the Activity [15] of the same compound?
A: 67%

Q: What about the Activity [16] of the same compound?
A: 41%

Q: With C[n+]1ccc(-c2ccc(-c3cc[n+](C)cc3)c3ccccc23)cc1.[Cl-].[Cl-] as the compound, how does the solubility [1] read?
A: 13.1 mM
